Compounds with a hit are over-represented: about 2.3% of the library has one in this group of screens.
TRPC4 PAM – allosterically enhances the mouse TRPC4 cation channel; B-score at 10 µM; 310,000 tested, 0.42% active; HEK293 TRPC4beta/mu-opioid, DAMGO EC20, Fluo-4 Ca2+ flux; hits give high values; Q9QUQ5; AID 2227;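 active means B-score of calcium response area above 5 SD of library B-scores, with initial fluorescence ratio within 5 SD of library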
Target sequence (Q9QUQ5 whole entry, looked up): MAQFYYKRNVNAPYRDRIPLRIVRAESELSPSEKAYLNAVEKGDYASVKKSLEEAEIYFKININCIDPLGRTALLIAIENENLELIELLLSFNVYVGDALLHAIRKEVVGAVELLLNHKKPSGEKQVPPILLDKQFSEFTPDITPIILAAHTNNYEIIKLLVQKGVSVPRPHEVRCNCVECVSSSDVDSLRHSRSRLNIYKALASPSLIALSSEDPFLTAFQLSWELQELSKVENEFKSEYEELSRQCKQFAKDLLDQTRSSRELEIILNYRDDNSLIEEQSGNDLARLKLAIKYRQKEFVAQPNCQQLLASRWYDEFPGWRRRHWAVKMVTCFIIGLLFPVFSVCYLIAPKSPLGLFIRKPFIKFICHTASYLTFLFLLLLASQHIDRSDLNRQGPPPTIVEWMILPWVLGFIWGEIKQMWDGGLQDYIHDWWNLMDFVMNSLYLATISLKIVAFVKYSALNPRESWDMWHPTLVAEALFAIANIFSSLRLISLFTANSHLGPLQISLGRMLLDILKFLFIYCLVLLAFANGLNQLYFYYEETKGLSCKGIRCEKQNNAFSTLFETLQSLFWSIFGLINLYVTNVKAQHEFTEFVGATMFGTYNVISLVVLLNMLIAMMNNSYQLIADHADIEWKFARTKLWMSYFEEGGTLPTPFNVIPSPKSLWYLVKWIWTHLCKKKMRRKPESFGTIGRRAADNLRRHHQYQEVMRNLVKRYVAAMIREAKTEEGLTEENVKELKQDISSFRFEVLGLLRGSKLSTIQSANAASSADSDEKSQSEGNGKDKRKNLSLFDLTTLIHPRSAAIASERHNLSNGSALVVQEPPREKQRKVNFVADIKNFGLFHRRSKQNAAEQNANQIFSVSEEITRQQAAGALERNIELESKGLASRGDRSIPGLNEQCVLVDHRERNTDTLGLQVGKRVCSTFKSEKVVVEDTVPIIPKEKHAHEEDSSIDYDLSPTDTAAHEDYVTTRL
TRPC4 block – blocks the mouse TRPC4 cation channel | Q9QUQ5 | B-score at 10 µM | HEK293 TRPC4beta/mu-opioid, DAMGO-evoked Fluo4 calcium flux; hits give low values | 300,000 tested, 0.39% active;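 active means B-score over 3 SD under the library average, no early fluorescence shift, positive overall ratio signal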
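Material: HEK293 cells with stable TRPC4beta plus mu-opioid receptor expression / Probe or stimulus: DAMGO in two steps, submaximal then maximal / Compound: single concentration per test compound / Technique: kinetic Fluo4 fluorescence imaging of calcium influx / Read-out: per-well B score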
TRPC4 agonist – TRPC4 (mouse) channel activation; B-score at 10 µM; AID 2237; HEK293 TRPC4beta/mu-opioid, Fluo4 calcium fluorescence; hits give high values; Q9QUQ5; 310,000 tested, 0.49% active;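 active means B-score above 5 SD of library B-scores, and initial fluorescence ratio not above library mean plus 5 SD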;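 further: positive B-score marks a calcium rise read as TRPC4 activation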
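System: HEK293 cells stably co-expressing mouse TRPC4beta and mu-opioid receptor; Schedule: Fluo4 dye loading 45 min at room temperature, 110 s recording; Detection: Fluo4 fluorescence, kinetic; Evaluation: B-scored integrated calcium fluorescence ratio; Controls: buffer (low) and maximal DAMGO (high).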
TRPC6 inh – mouse TRPC6 channel inhibition. B-score at 10 µM. Q61143. 310,000 tested, 1.1% active. HEK293-TRPC6, membrane potential dye, ACh-evoked depolarization; hits give low values;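 active means B-score under library mean minus 3 SD, initial fluorescence not abnormally high, positive integrated signal ratio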;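 further: B-score derived from integrated fluorescence ratio over the kinetic read; more negative B-score means stronger inhibition of depolarization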
TRPC6 activator – activates the mouse TRPC6 cation channel; 310,000 tested, 0.13% active; HEK293-TRPC6 membrane potential dye fluorescence; hits give high values; AID 2550; B-score at 10 µM;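 active means B-score of the integrated fluorescence ratio above library mean plus 3 SD, and starting fluorescence ratio within library mean plus 5 SD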;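 further: higher score means more depolarization so channel activation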
HEK293 MPD ctr – checks TRPC6 modulator effects in parental HEK293 cells; membrane potential dye fluorescence; 2,400 tested, 51% active; shares compounds with TRPC6 inh; membrane potential signal change, % at 10 µM;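 active means membrane potential signal moves up or down beyond 5 SD from buffer-only wells, on both duplicate plates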
HEK293 MPD ctr 2 – parental HEK293 nonspecific activity of TRPC6 modulators, second screen | shares compounds with TRPC6 inh | membrane potential dye fluorescence; after compound, maximal acetylcholine stimulation | inhibition, % at 10 µM | 2,400 tested, 14% active;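 active means membrane potential signal drops by more than 5 SD from the mean control signal, in both duplicate plates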
TRPC4/MOR mod – selectivity of TRPC6 modulators against mouse TRPC4 | 2,400 tested, 69% active | AID 488927 | HEK293 TRPC4/mu-opioid, membrane potential fluorescence | percent change from control (negative = decrease, positive = increase), % at 10 µM | shares compounds with TRPC6 inh;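 active means membrane potential signal moved up or down beyond 5 SD of buffer control wells, in both duplicate plates, actives on both sides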
TRPC4 ctr inh 2 – mouse TRPC4 off-target activity of TRPC6 modulators, second screen; HEK293 TRPC4/mu-opioid, membrane potential dye fluorescence; stimulated with maximal-effect DAMGO; shares compounds with TRPC6 inh; inhibition, % at 10 µM; 2,400 tested, 55% active; AID 488928;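 active means drop in membrane potential signal beyond 5 SD of the control wells in both duplicate plates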;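 further: TRPC4 counter screen for TRPC6 hits run under conditions tuned for TRPC6 not TRPC4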
TRPC6 block conf – confirmation of mouse TRPC6 inhibitors | shares compounds with TRPC6 inh | AID 488960 | 3,300 tested, 43% active | inhibition, % at 10 µM | HEK293-TRPC6, membrane potential dye, ACh-evoked depolarization;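 active means fluorescence ratio falls more than 5 SD below the full-stimulation control mean, in both duplicate runs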;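 further: integrated fluorescence ratio of peak minus minimum over baseline after agonist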
TRPC6 act confirm – mouse TRPC6 activator confirmation | shares compounds with TRPC6 inh | HEK293-TRPC6 membrane potential dye fluorescence, FDSS | activation, % at 10 µM | 2,800 tested, 11% active;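 active means ratio signal rise beyond 5 SD above unstimulated control wells' mean, seen in both duplicate runs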
Numbers stand for hits.

Results for CC1CCCN(S(=O)(=O)c2ccc(NC(=O)CN3C(=O)NC(C)(c4ccccc4)C3=O)cc2)C1 (centres undefined) ?
TRPC4 PAM: inactive; TRPC4 block: inactive; TRPC4 agonist: inactive; TRPC6 inh: inactive; TRPC6 activator: inactive

How did CC1CCCN(C(=O)COC(=O)c2cc(-c3cccs3)nn2-c2ccccc2)C1 (centres undefined) do in these assays?
TRPC4 PAM: inactive; TRPC4 block: inactive; TRPC4 agonist: inactive; TRPC6 inh: -6.5; TRPC6 activator: inactive; HEK293 MPD ctr: 113%; HEK293 MPD ctr 2: inactive; TRPC4/MOR mod: 18%; TRPC4 ctr inh 2: inactive; TRPC6 block conf: 50%

Results for O=c1cc(C(F)(F)F)[nH]c2c(OC(F)(F)F)cccc12 ?
TRPC4 PAM: inactive; TRPC4 block: inactive; TRPC4 agonist: inactive; TRPC6 inh: inactive; TRPC6 activator: inactive

What do the screens show for `CCOC(=O)C1CCN(c2ncnc3c(C)csc23)CC1`?
TRPC4 PAM: inactive; TRPC4 block: inactive; TRPC4 agonist: inactive; TRPC6 inh: inactive; TRPC6 activator: inactive

How did O=C(COc1ccc(Cl)cc1Cl)NNC(=S)NCc1ccco1 do in these assays?
TRPC4 PAM: inactive; TRPC4 block: inactive; TRPC4 agonist: inactive; TRPC6 inh: -5.4; TRPC6 activator: inactive; HEK293 MPD ctr: inactive; HEK293 MPD ctr 2: inactive; TRPC4/MOR mod: inactive; TRPC4 ctr inh 2: inactive; TRPC6 block conf: inactive; TRPC6 act confirm: inactive

What do the screens show for `CC(Oc1ccccc1)C(=O)Nc1ccc(C(N)=O)cc1` (centres undefined)?
TRPC4 PAM: inactive; TRPC4 block: inactive; TRPC4 agonist: inactive; TRPC6 inh: inactive; TRPC6 activator: inactive

How did O=C(O)c1ccc(-c2ccc(/C=N/Nc3ccc([N+](=O)[O-])cc3)o2)cc1 do in these assays?
TRPC4 PAM: 19; TRPC4 block: inactive; TRPC4 agonist: 121; TRPC6 inh: inactive; TRPC6 activator: 43; HEK293 MPD ctr: active; HEK293 MPD ctr 2: inactive; TRPC4/MOR mod: 310%; TRPC4 ctr inh 2: inactive; TRPC6 block conf: inactive; TRPC6 act confirm: 484%

How did CCOC(=O)c1c[nH]c2c(C)ccc(Cl)c2c1=O do in these assays?
TRPC4 PAM: inactive; TRPC4 block: inactive; TRPC4 agonist: inactive; TRPC6 inh: -7.62; TRPC6 activator: inactive; HEK293 MPD ctr: -303.0%; HEK293 MPD ctr 2: inactive; TRPC4/MOR mod: -41.5%; TRPC4 ctr inh 2: 53.0%; TRPC6 block conf: 60.0%; TRPC6 act confirm: inactive
